Here are results for five molecules from ChEMBL document CHEMBL1146019, “Structure-based design of novel HIV-1 protease inhibitors to combat drug resistance” (J Med Chem, 2006).

The first assay has as its system Human immunodeficiency virus 1. Kind of assay: Antiviral activity against HIV1 BA-L isolate in human PHA-PBMC cells. It counts as functional, organism-based. As to conditions: Human immunodeficiency virus 1, PBMC. The essentials:
(§1)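 PHA-activated PBMC (1 × 10⁶/mL) were exposed to 50 TCID₅₀ of each isolate and cultured with or without drug in 10-fold serial dilutions. On day 7, supernatant p24 Gag was measured by chemiluminescent enzyme immunoassay. IC₅₀ was the concentration suppressing p24 production by 50% relative to drug-free control cultures. Assays were run in triplicate.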
Molecule `Cc1c(O)cccc1C(=O)N[C@@H](CSc1ccccc1)[C@H](O)CN1C[C@H]2CCCC[C@H]2C[C@H]1C(=O)NC(C)(C)C` registered an IC50 of 7 nM.

`CC(C)CN(CC(O)C(Cc1ccccc1)NC(=O)O[C@@H]1C[C@@H]2CCO[C@@H]2C1)S(=O)(=O)c1ccc(CO)cc1` (stereo not given in full) gave an IC50 of 2 nM.

In a further assay the test system is MT2. Kind of assay: Cytotoxicity against human MT2 cells. It counts as functional.
Settings: not given
`CC(C)CN(CC(O)C(Cc1ccccc1)NC(=O)O[C@@H]1C[C@@H]2CCO[C@@H]2C1)S(=O)(=O)c1ccc(CO)cc1` (stereo not given in full): the CC50 is more than 100000 nM.

In the next assay the test system is Human immunodeficiency virus 1. Kind of assay: Antiviral activity against multi drug-resistant HIV1 B variant in human PHA-PBMC cells. Type of assay: functional, organism-based. As to conditions: Human immunodeficiency virus 1, PBMC. An outline of the steps: (§2)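 PHA-activated peripheral blood mononuclear cells (1 × 10⁶/mL) infected with 50 TCID₅₀ of each isolate and cultured with or without drug in 10-fold serial dilutions. On day 7, p24 Gag protein in the supernatant was measured by automated chemiluminescent enzyme immunoassay. IC₅₀ was the concentration suppressing p24 production by 50% relative to drug-free control cultures. Assays were run in triplicate.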
With `CC(C)CN(C[C@@H](O)[C@H](Cc1ccccc1)NC(=O)O[C@H]1CO[C@H]2OCC[C@H]21)S(=O)(=O)c1ccc(N)cc1`, the IC50 came to 10.2 nM.

In turn, `Cc1c(O)cccc1C(=O)N[C@@H](CSc1ccccc1)[C@H](O)CN1C[C@H]2CCCC[C@H]2C[C@H]1C(=O)NC(C)(C)C` gave an IC50 of more than 1000 nM.

Regarding `CC(C)CN(CC(O)C(Cc1ccccc1)NC(=O)O[C@@H]1C[C@@H]2CCO[C@@H]2C1)S(=O)(=O)c1ccc(CO)cc1` (stereo not given in full), the IC50 was 15 nM.

A further assay deals with Human immunodeficiency virus 1. Kind of assay: Antiviral activity against multi drug-resistant HIV1 EV variant in human PHA-PBMC cells. It counts as functional, organism-based. As to conditions: Human immunodeficiency virus 1, PBMC. The essentials: as §2
The molecule `Cc1c(O)cccc1C(=O)N[C@@H](CSc1ccccc1)[C@H](O)CN1C[C@H]2CCCC[C@H]2C[C@H]1C(=O)NC(C)(C)C` came in with a 50% inhibitory concentration (IC50) of more than 1000 nM.

Molecule `CC(C)CN(CC(O)C(Cc1ccccc1)NC(=O)O[C@@H]1C[C@@H]2CCO[C@@H]2C1)S(=O)(=O)c1ccc(CO)cc1` (stereo not given in full) had a half-inhibitory concentration (IC50) of 52 nM.

The next assay has as its system Human immunodeficiency virus 1. Kind of assay: Antiviral activity against multi drug-resistant HIV1 G variant in human PHA-PBMC cells. It counts as functional, organism-based. As to conditions: Human immunodeficiency virus 1, PBMC. An outline of the steps: as §2
Take `CC(C)CN(C[C@@H](O)[C@H](Cc1ccccc1)NC(=O)O[C@H]1CO[C@H]2OCC[C@H]21)S(=O)(=O)c1ccc(N)cc1`: the 50% inhibitory concentration (IC50) worked out at 3.7 nM.

Turning to `Cc1c(O)cccc1C(=O)N[C@@H](CSc1ccccc1)[C@H](O)CN1C[C@H]2CCCC[C@H]2C[C@H]1C(=O)NC(C)(C)C`, the IC50 worked out at 170 nM.

`CC(C)CN(CC(O)C(Cc1ccccc1)NC(=O)O[C@@H]1C[C@@H]2CCO[C@@H]2C1)S(=O)(=O)c1ccc(CO)cc1` (stereo not given in full) yielded an IC50 of 20 nM.

A further assay concerns Human immunodeficiency virus 2. Kind of assay: Antiviral activity against HIV2 EHO isolate in human MT2 cells. As to conditions: Human immunodeficiency virus 2, MT2. Type of assay: functional, organism-based. The essentials: (§3)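 MT-2 cells (2 × 10⁴/mL) were infected with 100 TCID₅₀ of virus and incubated with various drug concentrations at 37 °C for 7 days. MTT was then added for 2 h at 37 °C, formazan was dissolved in acidified 2-propanol with 4% Triton X-100, and optical density was read. Assays were run in duplicate or triplicate.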
Molecule `Cc1c(O)cccc1C(=O)N[C@@H](CSc1ccccc1)[C@H](O)CN1C[C@H]2CCCC[C@H]2C[C@H]1C(=O)NC(C)(C)C` showed a concentration for half-maximal inhibition (IC50) of 20 nM.

Molecule `CC(C)CN(CC(O)C(Cc1ccccc1)NC(=O)O[C@@H]1C[C@@H]2CCO[C@@H]2C1)S(=O)(=O)c1ccc(CO)cc1` (stereo not given in full) yielded an IC50 of 21 nM.

A further assay has as its system Human immunodeficiency virus 1. Kind of assay: Antiviral activity against HIV1 LAI isolate in human MT2 cells. It counts as functional, organism-based. The conditions noted are these: Human immunodeficiency virus 1, MT2. The essentials: as §3
`CC(C)CN(CC(O)C(Cc1ccccc1)NC(=O)O[C@@H]1C[C@@H]2CCO[C@@H]2C1)S(=O)(=O)c1ccc(N)cc1` (stereo not given in full) returned an IC50 of 8 nM.

The molecule `CC(C)CN(CC(O)C(Cc1ccccc1)NC(=O)O[C@H]1C[C@H]2CCC[C@H]2C1)S(=O)(=O)c1ccc(CO)cc1` (stereo not given in full) showed an IC50 of more than 1000 nM.

On to `Cc1c(O)cccc1C(=O)N[C@@H](CSc1ccccc1)[C@H](O)CN1C[C@H]2CCCC[C@H]2C[C@H]1C(=O)NC(C)(C)C`, for which the IC50 was 10 nM.

Molecule `CC(C)CN(CC(O)C(Cc1ccccc1)NC(=O)O[C@@H]1C[C@@H]2CCO[C@@H]2C1)S(=O)(=O)c1ccc(CO)cc1` (stereo not given in full) showed an IC50 of 1.8 nM.

In a further assay the test system is PBMC. Kind of assay: Cytotoxicity against human PHA-PBMC cells. It counts as functional.
Settings: not given
`CC(C)CN(CC(O)C(Cc1ccccc1)NC(=O)O[C@@H]1C[C@@H]2CCO[C@@H]2C1)S(=O)(=O)c1ccc(CO)cc1` (stereo not given in full) yielded a CC50 of more than 100000 nM.

For the next assay, the system named is Human immunodeficiency virus 1. The assay is described as follows: Antiviral activity against multi drug-resistant HIV1 TM variant in human PHA-PBMC cells. Type of assay: functional, organism-based. The conditions noted are these: Human immunodeficiency virus 1, PBMC. An outline of the steps:
as §2
Molecule `CC(C)CN(C[C@@H](O)[C@H](Cc1ccccc1)NC(=O)O[C@H]1CO[C@H]2OCC[C@H]21)S(=O)(=O)c1ccc(N)cc1` returned an IC50 of 3.5 nM.

Regarding `Cc1c(O)cccc1C(=O)N[C@@H](CSc1ccccc1)[C@H](O)CN1C[C@H]2CCCC[C@H]2C[C@H]1C(=O)NC(C)(C)C`, the IC50 was more than 1000 nM.

`CC(C)CN(CC(O)C(Cc1ccccc1)NC(=O)O[C@@H]1C[C@@H]2CCO[C@@H]2C1)S(=O)(=O)c1ccc(CO)cc1` (stereo not given in full) yielded an IC50 of 4 nM.

For another assay, the system named is Human immunodeficiency virus 1. The assay is described as follows: Antiviral activity against multi drug-resistant HIV1 C variant in human PHA-PBMC cells. It counts as functional, organism-based. The conditions noted are these: Human immunodeficiency virus 1, PBMC. The essentials: as §2
For the molecule `CC(C)CN(C[C@@H](O)[C@H](Cc1ccccc1)NC(=O)O[C@H]1CO[C@H]2OCC[C@H]21)S(=O)(=O)c1ccc(N)cc1`, the IC50 worked out at 3.5 nM.

For `Cc1c(O)cccc1C(=O)N[C@@H](CSc1ccccc1)[C@H](O)CN1C[C@H]2CCCC[C@H]2C[C@H]1C(=O)NC(C)(C)C`, the IC50 came out at 310 nM.

Molecule `CC(C)CN(CC(O)C(Cc1ccccc1)NC(=O)O[C@@H]1C[C@@H]2CCO[C@@H]2C1)S(=O)(=O)c1ccc(CO)cc1` (stereo not given in full) showed a 50% inhibitory concentration (IC50) of 5 nM.

A further assay addresses Human immunodeficiency virus type 1 protease (Human immunodeficiency virus 1, UniProt Q72874). The assay is described as follows: Inhibition of HIV1 protease.
Settings: not given
Consider `CC(C)CN(CC(O)C(Cc1ccccc1)NC(=O)O[C@@H]1C[C@@H]2CCO[C@@H]2C1)S(=O)(=O)c1ccc(N)cc1` (stereo not given in full), for which the affinity corresponds to a Ki of 0.14 nM.

Turning to `CC(C)CN(CC(O)C(Cc1ccccc1)NC(=O)O[C@H]1C[C@H]2CCC[C@H]2C1)S(=O)(=O)c1ccc(CO)cc1` (stereo not given in full), the Ki came out at 5.3 nM.

In the next assay the test system is Human immunodeficiency virus 1. Kind of assay: Antiviral activity against multi drug-resistant HIV1 ES variant in human PHA-PBMC cells. It counts as functional, organism-based. As to conditions: Human immunodeficiency virus 1, PBMC. An outline of the steps:
as §2
Take `Cc1c(O)cccc1C(=O)N[C@@H](CSc1ccccc1)[C@H](O)CN1C[C@H]2CCCC[C@H]2C[C@H]1C(=O)NC(C)(C)C`: the IC50 is more than 1000 nM.

On to `CC(C)CN(CC(O)C(Cc1ccccc1)NC(=O)O[C@@H]1C[C@@H]2CCO[C@@H]2C1)S(=O)(=O)c1ccc(CO)cc1` (stereo not given in full), for which the midpoint of inhibition, the IC50, lay at 31 nM.

In another assay the test system is Human immunodeficiency virus 1. Kind of assay: Antiviral activity against HIV1 LAI isolate in human PHA-PBMC cells. As to conditions: Human immunodeficiency virus 1, PBMC. It counts as functional, organism-based. The essentials: as §1
In the case of `Cc1c(O)cccc1C(=O)N[C@@H](CSc1ccccc1)[C@H](O)CN1C[C@H]2CCCC[C@H]2C[C@H]1C(=O)NC(C)(C)C`, the IC50 is 14 nM.

The molecule `CC(C)CN(CC(O)C(Cc1ccccc1)NC(=O)O[C@@H]1C[C@@H]2CCO[C@@H]2C1)S(=O)(=O)c1ccc(CO)cc1` (stereo not given in full) returned a half-maximal inhibitory concentration (IC50) of 1.8 nM.

Another assay has as its system Human immunodeficiency virus 1. The assay is described as follows: Antiviral activity against multi drug-resistant HIV1 K variant in human PHA-PBMC cells. Type of assay: functional, organism-based. As to conditions: Human immunodeficiency virus 1, PBMC. An outline of the steps: as §2
The molecule `CC(C)CN(C[C@@H](O)[C@H](Cc1ccccc1)NC(=O)O[C@H]1CO[C@H]2OCC[C@H]21)S(=O)(=O)c1ccc(N)cc1` gave an IC50 of 3 nM.

The molecule `Cc1c(O)cccc1C(=O)N[C@@H](CSc1ccccc1)[C@H](O)CN1C[C@H]2CCCC[C@H]2C[C@H]1C(=O)NC(C)(C)C` registered a half-inhibitory concentration (IC50) of more than 1000 nM.

`CC(C)CN(CC(O)C(Cc1ccccc1)NC(=O)O[C@@H]1C[C@@H]2CCO[C@@H]2C1)S(=O)(=O)c1ccc(CO)cc1` (stereo not given in full) returned an IC50 of 3 nM.

A further assay deals with Human immunodeficiency virus 1. The assay is described as follows: Antiviral activity against multi drug-resistant HIV1 ET variant in human PHA-PBMC cells. It counts as functional, organism-based. The conditions noted are these: Human immunodeficiency virus 1, PBMC. An outline of the steps:
as §2
The molecule `Cc1c(O)cccc1C(=O)N[C@@H](CSc1ccccc1)[C@H](O)CN1C[C@H]2CCCC[C@H]2C[C@H]1C(=O)NC(C)(C)C` registered an IC50 of 32 nM.

`CC(C)CN(CC(O)C(Cc1ccccc1)NC(=O)O[C@@H]1C[C@@H]2CCO[C@@H]2C1)S(=O)(=O)c1ccc(CO)cc1` (stereo not given in full) registered a half-maximal inhibitory concentration (IC50) of 3 nM.
